In brackets after ≈: the same amount, converted by molar mass. Activity calls are given as the source filed them. The rule behind the calls is not given here.
Experiments:
[1] = test system: Staphylococcus aureus subsp. aureus RN4220; experiment: Inhibition of PlsY in Staphylococcus aureus RN4220 harboring gpsA mutant assessed as Fab4-mediated fatty acid chain elongation measured as 17C fatty acid level at 25 uM after 2.5 hrs by mass spectrophotometry; parameters: scale not given: the % may be the effect or the level left
Outline: (§1)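 RN4220 grown in Luria-Bertani broth at 37°C with 225 rpm shaking to OD600 0.5. 50 mL cultures treated for 2.5 h alongside a DMSO control. Lipids extracted by Bligh–Dyer and fatty acids analyzed by gas chromatography. Weight percent, mean of duplicates; not detected means <1%.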

[2] = test system: Staphylococcus aureus subsp. aureus RN4220; experiment: Inhibition of PlsY in Staphylococcus aureus RN4220 harboring gpsA mutant assessed as Fab4-mediated fatty acid chain elongation measured as 17C fatty acid level at 50 uM after 2.5 hrs by mass spectrophotometry; parameters: scale not given: the % may be the effect or the level left; outline: as §1
[3] = test system: Staphylococcus aureus subsp. aureus RN4220; experiment: Inhibition of PlsY in Staphylococcus aureus RN4220 harboring gpsA mutant assessed as Fab4-mediated fatty acid chain elongation measured as 20C fatty acid level at 50 uM after 2.5 hrs by mass spectrophotometry; parameters: scale not given: the % may be the effect or the level left; outline: as §1
[4] = test system: Staphylococcus aureus subsp. aureus RN4220; experiment: Inhibition of PlsY in Staphylococcus aureus RN4220 harboring gpsA mutant assessed as 34C phophotidylglycerol formation at 25 uM after 2.5 hrs by mass spectrophotometry
Outline: (§2)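 RN4220 grown in Luria-Bertani broth at 37°C to OD600 0.5. 50 mL aliquots treated for 2.5 h alongside a DMSO control. Cells PBS-washed, lipids extracted by Bligh–Dyer. Phosphatidylglycerol molecular species distribution determined by mass spectrometry.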

[5] = test system: Staphylococcus aureus; experiment: Inhibition of protein synthesis in Staphylococcus aureus RN4220 harboring gpsA mutant assessed as inhibition of [3H]amino acid incorporation into protein at 50 uM incubated for 15 mins before [3H]amino acid addition measured after 30 mins by scintillation counting; assay type: functional, organism-based
Outline: (§3)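 RN4220 at OD600 0.5 in 10 mL aliquots, 15 min with compound. Then 30 min with 10 µCi label: 3H amino acid mix (protein), [3H]thymidine (DNA) or [3H]uracil (stable RNA). Cells collected on 0.45 µm filters, counted, OD600-normalized and expressed relative to untreated cells. Duplicates, mean with standard error.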

[6] = test system: Staphylococcus aureus; experiment: Growth inhibition of Staphylococcus aureus RN4220 harboring gpsA mutant at >= 25 uM measured over 2 hrs by spectrophotometry; assay type: functional, organism-based
[7] = test system: Staphylococcus aureus; experiment: Growth inhibition of Staphylococcus aureus RN4220 harboring gpsA mutant at 6.25 to 100 uM measured immediately by spectrophotometry; assay type: functional, organism-based
[8] = test system: Staphylococcus aureus; experiment: Inhibition of RNA synthesis in Staphylococcus aureus RN4220 harboring gpsA mutant assessed as inhibition of [3H]uracil incorporation into RNA at 50 uM incubated for 15 mins before [3H]uracil addition measured after 30 mins by scintillation counting; assay type: functional, organism-based; outline: as §3
[9] = test system: Streptococcus pneumoniae; experiment: Antibacterial activity against Streptococcus pneumoniae R6 after overnight incubation by microbroth dilution assay; assay type: functional
Outline: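 CLSI M7A7 microbroth dilution in Mueller-Hinton broth; S. pneumoniae broth given 5% lysed horse blood. DMSO stocks of 10 mg/mL; twofold dilutions to final 200–0.0125 µg/mL. Mid-log inoculum (OD600 0.5) diluted to final OD600 0.0005 (~10^5 CFU/mL). Overnight at 37°C; MIC is the lowest concentration inhibiting 90% of visible growth.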

[10] = test system: Staphylococcus aureus subsp. aureus RN4220; experiment: Inhibition of PlsY in Staphylococcus aureus RN4220 harboring gpsA mutant assessed as Fab4-mediated fatty acid chain elongation measured as 19C fatty acid level at 50 uM after 2.5 hrs by mass spectrophotometry; parameters: scale not given: the % may be the effect or the level left; outline: as §1
[11] = test system: Staphylococcus aureus subsp. aureus RN4220; experiment: Inhibition of PlsY-mediated lipid synthesis in Staphylococcus aureus RN4220 harboring gpsA mutant assessed as increase in [14C]-labeled free fatty acid level
[12] = test system: Staphylococcus aureus subsp. aureus RN4220; experiment: Inhibition of PlsY-mediated lipid synthesis in Staphylococcus aureus RN4220 harboring gpsA mutant assessed as inhibition of [14C]acetate incorporation into fatty acid at 50 uM incubated for 15 mins prior to [14C]acetate addition measured after 30 mins by scintillation counting
Outline: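 Mid-log S. aureus RN4220 (OD600 0.5) split into 10 mL aliquots. Compound or DMSO added for 15 min, then 10 µCi [14C]acetate for 30 min. Cells PBS-washed, lipids extracted by Bligh–Dyer, scintillation counted and normalized to OD600. Duplicates, mean with standard error.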

[13] = test system: Staphylococcus aureus subsp. aureus RN4220; experiment: Inhibition of PlsY in Staphylococcus aureus RN4220 harboring gpsA mutant assessed as 36C phophotidylglycerol formation at 50 uM after 2.5 hrs by mass spectrophotometry; outline: as §2
[14] = test system: Bacillus anthracis; experiment: Inhibition of protein synthesis in Bacillus anthracis sterne assessed as Inhibition of [3H]amino acid incorporation into protein incubated for 15 mins prior to [3H]amino acid addition measured after 30 mins by scintillation counting; assay type: functional, organism-based
[15] = Inhibition of Staphylococcus aureus PlsY expressed in Escherichia coli FB23281 using [U-14C]glycerol-PO4 as substrate after 20 mins by scintillation counting
Outline: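 Membranes from E. coli FB23281 (ΔplsY) expressing S. aureus PlsY (SA1187), 4 µg per reaction. pH 7.4 buffer of 100 mM Tris–HCl, 150 mM NaCl, 1 mg/mL BSA and 5 mM Na3VO4, with 100 µM [U-14C]glycerol-PO4. Started with 16:0-PO4 (final 100 µM), 20 min at 37°C. Spotted on filter discs, washed in graded ice-cold TCA, scintillation counted.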

O=C(CCCCCCCc1ccccc1)NS(=O)(=O)Oc1ccccc1
Activity [1]: 10%
Activity [2]: 8%
Activity [3]: 13%
inhibition [4]: Active
inhibition [5]: inactive
growth inhibition (GI) [6]: Active
growth inhibition (GI) [7]: inactive
inhibition [8]: inactive
MIC90 [9]: 100 µg/mL (≈ 266 µM)
Activity [10]: 14%
inhibition [11]: Active
inhibition [12]: Active
inhibition [13]: Active
inhibition [14]: Active
IC50 [15]: 25 µM

Source: ChEMBL document CHEMBL2086264
